Test results: ChEMBL document CHEMBL1135616, “Synthesis of novel 4,1-benzoxazepine derivatives as squalene synthase inhibitors and their inhibition of cholesterol synthesis” (J Med Chem, 2002)

Key:
[1] = target: T1, Squalene synthase (Homo sapiens, UniProt P37268); test: Inhibition of squalene synthase from human hepatoma cells (HepG2)
T1 sequence (P37268 whole entry): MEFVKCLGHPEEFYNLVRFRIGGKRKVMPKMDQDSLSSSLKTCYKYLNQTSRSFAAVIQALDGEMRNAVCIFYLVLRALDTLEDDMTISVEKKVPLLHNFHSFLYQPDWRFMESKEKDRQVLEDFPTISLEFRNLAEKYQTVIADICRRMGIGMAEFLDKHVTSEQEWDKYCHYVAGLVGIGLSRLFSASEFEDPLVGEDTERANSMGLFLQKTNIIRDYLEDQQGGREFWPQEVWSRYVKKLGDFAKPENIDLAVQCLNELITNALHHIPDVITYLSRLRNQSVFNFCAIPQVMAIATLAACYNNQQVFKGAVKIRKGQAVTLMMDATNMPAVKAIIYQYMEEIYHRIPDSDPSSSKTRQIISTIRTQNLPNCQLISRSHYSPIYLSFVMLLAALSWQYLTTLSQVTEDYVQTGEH
Outline: (§1)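 Enzyme source: microsomes from HepG2 cells grown in DMEM/10% FBS, sonicated in phosphate/nicotinamide/MgCl2 buffer. Reaction contained 5 µM [1-3H]FPP, 1 mM NADPH, 5 mM MgCl2, 6 mM glutathione, 100 mM potassium phosphate pH 7.4, 2% DMSO final, 0.8 µg protein. Run 45 min at 37 °C. Chloroform-extracted [3H]squalene counted. IC50 from one run in duplicate.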

[2] = system: Rattus norvegicus; test: In vivo inhibition of sterol synthesis in rats following 10 mg/kg p.o.; assay type: functional; conditions: for inhibition in vivo at 10 mg/kg: Rattus norvegicus, po
Outline: (§2)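 Oral dosing of 6-week-old male Wistar rats with test compound suspended in 0.5% methylcellulose. [14C]acetate (50 μCi/kg) given iv 1 h after the dose; animals killed 1 h later. Livers saponified and extracted with petroleum ether. Sterols precipitated with 0.5% digitonin in 50% ethanol (4 h, room temperature), then counted. Result is % inhibition vs control, mean ± SD (n = 6-10), Dunnett's test.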

[3] = system: Rattus norvegicus; test: Compound was evaluated in vivo for its inhibitory activity against cholesterol synthesis in rat liver; assay type: functional; outline: as §2
[4] = species on record: Rattus norvegicus; test: Concentration required for 50% inhibitory activity against cholesterol synthesis in rat liver; assay type: functional
Outline: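 In vivo hepatic sterol synthesis in 6-week-old male Wistar rats. Oral doses of 1, 3 and 10 mg/kg in 0.5% methylcellulose. [14C]acetate (50 μCi/kg) iv 1 h post-dose; killed 1 h later. Radioactivity of digitonin-precipitable liver sterols measured. ED50 is the oral dose giving 50% inhibition of sterol synthesis.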

[5] = system: Rattus norvegicus; test: Compound at a dose of 1 mg/kg was administered orally to 6 week old male Wistar rats and was evaluated for the inhibition of sterol synthesis; assay type: functional; conditions: route oral; outline: as §2
[6] = system: Rattus norvegicus; test: Compound at a dose of 3 mg/kg was dministered orally to 6 week old male Wistar rats and was evaluated for the inhibition of terol synthesis; assay type: functional; conditions: route oral; outline: as §2
[7] = target: T1, Squalene synthase; test: Inhibitory activity against squalene synthase derived from human hepatoma cells (HepG2); outline: as §1
[8] = system: Rattus norvegicus; test: Compound at a dose of 3 mg/kg was administered orally to 6 week old male Wistar rats and was evaluated for the inhibition of sterol synthesis; assay type: functional; conditions: route oral; outline: as §2

| Compound | IC50 [1] | inhibition in vivo at 10 mg/kg [2] | further results |
| --- | --- | --- | --- |
| COc1cccc([C@H]2O[C@H](CC(=O)NCCCCC(=O)O)C(=O)N(CC(C)(C)CO)c3ccc(Cl)cc32)c1OC | 38 nM | 50% |  |
| CCCC(=O)OCC(C)(C)CN1C(=O)[C@@H](CC(=O)N2CCC(CC(=O)O)CC2)O[C@H](c2cccc(OC)c2OC)c2cc(Cl)ccc21 | 93 nM | 30% |  |
| COc1cccc([C@H]2O[C@H](CC(=O)[O-])C(=O)N(CC(C)(C)C)c3ccc(Cl)cc32)c1OC.[Na+] |  |  | ED50 [3]: 3 mg/kg |
| COc1cccc([C@H]2O[C@H](CC(=O)N3CCC(CC(=O)O)CC3)C(=O)N(CC(C)(C)COC(C)=O)c3ccc(Cl)cc32)c1OC [LAPAQUISTAT ACETATE] | 78 nM | 81% | ED50 [4]: 2.9 mg/kg; inhibition in vivo at 1 mg/kg [5]: 31%; inhibition in vivo at 3 mg/kg [6]: 42% |
| COc1cccc([C@H]2O[C@H](CC(=O)N3CCC(CC(=O)O)CC3)C(=O)N(CC(C)(C)COCOC(=O)C(C)(C)C)c3ccc(Cl)cc32)c1OC |  | 43% | IC50 [7]: 471 nM |
| COc1cccc([C@H]2O[C@H](CC(=O)N3CCC(C(=O)O)CC3)C(=O)N(CC(C)(C)CO)c3ccc(Cl)cc32)c1OC |  | 26% |  |
| COc1cccc([C@H]2O[C@H](CC(=O)N3CCC(CC(=O)O)CC3)C(=O)N(CC(C)(C)CO)c3ccc(Cl)cc32)c1OC | 45 nM | 77% | inhibition in vivo at 3 mg/kg [8]: 20%; ED50 [4]: 6.8 mg/kg; inhibition in vivo at 1 mg/kg [5]: 11%; Inhibition ([2]; route oral, 10 mg/kg): 64% |
| COc1cccc([C@H]2O[C@H](CC(=O)N3CCC(CCCC(=O)O)CC3)C(=O)N(CC(C)(C)CO)c3ccc(Cl)cc32)c1OC | 70 nM | 87% |  |
| COc1cccc([C@H]2O[C@H](CC(=O)N3CCC(CCC(=O)O)CC3)C(=O)N(CC(C)(C)CO)c3ccc(Cl)cc32)c1OC | 61 nM | 76% |  |
| CCC(=O)OCC(C)(C)CN1C(=O)[C@@H](CC(=O)N2CCC(CC(=O)O)CC2)O[C@H](c2cccc(OC)c2OC)c2cc(Cl)ccc21 | 87 nM | 40% |  |
| COc1cccc([C@H]2O[C@H](CC(=O)N3CCC(CC(=O)O)CC3)C(=O)N(CC(C)(C)COC(=O)C(C)C)c3ccc(Cl)cc32)c1OC |  | 34% | IC50 [7]: 89 nM |

The next lines start with results.

| IC50 [1] | Compound | inhibition in vivo at 10 mg/kg [2] | further results |
| --- | --- | --- | --- |
| 21 nM | COc1cccc([C@H]2O[C@H](CC(=O)N[C@@H](C)C(=O)O)C(=O)N(CC(C)(C)CO)c3ccc(Cl)cc32)c1OC | 14% |  |
| 28 nM | COc1cccc([C@H]2O[C@H](CC(=O)NC(CC(C)C)C(=O)O)C(=O)N(CC(C)(C)CO)c3ccc(Cl)cc32)c1OC (stereo partly specified) | 14% |  |
| 32 nM | COc1cccc([C@H]2O[C@H](CC(=O)NCCCC(=O)O)C(=O)N(CC(C)(C)CO)c3ccc(Cl)cc32)c1OC | 59% |  |
| 18 nM | COc1cccc([C@H]2O[C@H](CC(=O)N[C@H](C)C(=O)O)C(=O)N(CC(C)(C)CO)c3ccc(Cl)cc32)c1OC | 31% |  |
| 15 nM | COc1cccc([C@H]2O[C@H](CC(=O)NCC(=O)O)C(=O)N(CC(C)(C)CO)c3ccc(Cl)cc32)c1OC | 14% |  |
| 18 nM | COc1cccc([C@H]2O[C@H](CC(=O)N(C)CC(=O)O)C(=O)N(CC(C)(C)CO)c3ccc(Cl)cc32)c1OC | -1% |  |
| 15 nM | COc1cccc([C@H]2O[C@H](CC(=O)NCCC(=O)O)C(=O)N(CC(C)(C)CO)c3ccc(Cl)cc32)c1OC | 19% |  |
